Results from PubChem BioAssay.
Several values for one entry are separate records, joined by “and”; a condition that tells them apart may be missing. Equal entries are not always repeated. Unmarked numbers belong to inactive results.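 How the source made its calls, unless noted: active means viability at or under a set limit in both replicates, limit being median viability minus 3 SD (cut at about 48% in these data, passing the limit was not always enough); inconclusive means at or under the limit in just one replicate; inactive means at or above the limit in both replicates.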

Test: SK-BR-3 cell growth inhibitors, pilot screen, 24 h, human (AID 572;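 active means viability at or below 10% of carrier control in both of two separate runs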;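 further: compound exposure lasted between 18 and 24 h rather than exactly 24 h; 100% = carrier-treated control wells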)
Conditions: SK-BR-3 viability, CellTiter-Glo luminescence, at 10 µM, active compounds read low

| Compound | viability |
| --- | --- |
| CC(C)N(CCC(C(N)=O)(c1ccccc1)c1ccccn1)C(C)C (configuration not stated) | 85% |
| C[N+]1(C)CCc2cc3c(cc2[C@H]1[C@@H]1OC(=O)c2c1ccc1c2OCO1)OCO3 | 89.5% |
| c1ccc2c(c1)OCC(C1=NCCN1)O2 (configuration not stated) | 104% |
| COc1ccc(OC)c(C(O)C(C)N)c1 (configuration not stated) | 104% |
| C[N+]1(C)[C@@H]2CC[C@H]1CC(OC(=O)C(CO)c1ccccc1)C2 (some centres not stated) | 97.5% and 140% |
| COc1ccc2[nH]cc(CCN(C)C)c2c1 | 108% |
| CCC(COC(=O)c1cc(OC)c(OC)c(OC)c1)(c1ccccc1)N(C)C (configuration not stated) | 87.5% |
| COc1ccc(C(=O)N2CCCC2=O)cc1 | 110% |
| CC[C@@H]1C(=O)OC[C@@H]1Cc1cncn1C | 94% and 104% |

Test: HUVEC growth inhibition – cell-based, human, primary screen (AID 575;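 active means viability at or below 30% in both replicate assays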;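 further: 100% = median of untreated cell wells with 0.1% DMSO on each plate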)
Conditions: HUVEC proliferation, CellTiter-Glo luminescence, 72 h; at 10 µM; active compounds read low
Procedure, shortened: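 System: primary human umbilical vein endothelial cells; Quantity: 1250 endothelial cells in each well; Buffer or medium: supplemented EBM, 2% fetal bovine serum; Doses: one dose, 10 µM final, 0.1% DMSO; Incubation: 72 h compound incubation; Technique: ATP-based CellTiter-Glo luminescent read; Evaluation: percent of median DMSO-control luminescence; Controls: vehicle and MePR control wells.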

| Compound | viability |
| --- | --- |
| CC(C)N(CCC(C(N)=O)(c1ccccc1)c1ccccn1)C(C)C (configuration not stated) | 121% |
| C[N+]1(C)CCc2cc3c(cc2[C@H]1[C@@H]1OC(=O)c2c1ccc1c2OCO1)OCO3 | 87.1% |
| c1ccc2c(c1)OCC(C1=NCCN1)O2 (configuration not stated) | 108% |
| COc1ccc(OC)c(C(O)C(C)N)c1 (configuration not stated) | 108% |
| C[N+]1(C)[C@@H]2CC[C@H]1CC(OC(=O)C(CO)c1ccccc1)C2 (some centres not stated) | 103% and 106% |
| COc1ccc2[nH]cc(CCN(C)C)c2c1 | 86.3% |
| CCC(COC(=O)c1cc(OC)c(OC)c(OC)c1)(c1ccccc1)N(C)C (configuration not stated) | 104% |
| COc1ccc(C(=O)N2CCCC2=O)cc1 | 119% |
| CC[C@@H]1C(=O)OC[C@@H]1Cc1cncn1C | 101% and 91.9% |

Test: growth inhibitors of H69AR lung tumor, primary screen, human, duplicate replicates (AID 580);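 further: 100% = mean luminescence of untreated wells and 0% = no signal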
Conditions: H69AR lung tumor cells viability, ATP luminescence, 72 h; at 10 µM; active compounds read low

| Compound | viability |
| --- | --- |
| CC(C)N(CCC(C(N)=O)(c1ccccc1)c1ccccn1)C(C)C (configuration not stated) | 91.8% |
| C[N+]1(C)CCc2cc3c(cc2[C@H]1[C@@H]1OC(=O)c2c1ccc1c2OCO1)OCO3 | 113% |
| c1ccc2c(c1)OCC(C1=NCCN1)O2 (configuration not stated) | 81.4% |
| COc1ccc(OC)c(C(O)C(C)N)c1 (configuration not stated) | 98.1% |
| C[N+]1(C)[C@@H]2CC[C@H]1CC(OC(=O)C(CO)c1ccccc1)C2 (some centres not stated) | 100% and 112% |
| COc1ccc2[nH]cc(CCN(C)C)c2c1 | 108% |
| CCC(COC(=O)c1cc(OC)c(OC)c(OC)c1)(c1ccccc1)N(C)C (configuration not stated) | 87.6% |
| COc1ccc(C(=O)N2CCCC2=O)cc1 | 103% |
| CC[C@@H]1C(=O)OC[C@@H]1Cc1cncn1C | 102% and 96% |
